Calls of active or inactive are those of the source. No cut-off for these calls is given here.

The target in assay [1] is T1, Lysophosphatidic acid receptor 3 (Homo sapiens) (UniProt Q9UBY5).
T1 sequence (whole entry): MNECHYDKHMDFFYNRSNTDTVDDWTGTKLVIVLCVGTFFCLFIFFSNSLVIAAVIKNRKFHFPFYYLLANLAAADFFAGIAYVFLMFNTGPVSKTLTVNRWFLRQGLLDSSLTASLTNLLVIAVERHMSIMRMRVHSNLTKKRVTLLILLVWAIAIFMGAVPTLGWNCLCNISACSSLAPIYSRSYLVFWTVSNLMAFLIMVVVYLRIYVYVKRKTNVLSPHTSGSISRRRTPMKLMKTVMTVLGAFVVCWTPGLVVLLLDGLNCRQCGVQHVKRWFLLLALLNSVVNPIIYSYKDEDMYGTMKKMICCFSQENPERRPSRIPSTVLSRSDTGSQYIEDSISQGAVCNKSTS
The assay is described as follows: Agonist activity at LPA3 receptor expressed in rat RH7777 cells assessed as effect on intracellular calcium response at 10 uM. In kind it is functional, cell-based. In outline: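 Agonist test: compound (methanol stock diluted in buffer) was applied alone to fura-2-loaded, stably receptor-expressing cells after overnight culture and 4-6 h in serum-free medium. Intracellular Ca2+ was followed as the 520 nm emission ratio at 340/380 nm excitation. Run in quadruplicate.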
For orientation: Calcium assays in cells follow changes in intracellular calcium, usually with a dye or a luminescent sensor.

Assay [2] concerns the target Lysophosphatidic acid receptor 3 (Homo sapiens) (UniProt Q9UBY5). Nature of the assay: Antagonist activity at LPA3 receptor expressed in rat RH7777 cells assessed as inhibition of LPA-induced calcium response at 10 uM.
Assay [3] deals with T1, Lysophosphatidic acid receptor 3 (Homo sapiens). The assay is described as follows: (§1) Antagonist activity at LPA3 receptor expressed in rat RH7777 cells assessed as inhibition of LPA-induced intracellular calcium response. In kind it is functional, cell-based. In outline: (§2)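 Cells stably expressing the receptor were plated, cultured overnight, serum-starved for 4-6 h and loaded with fura-2. LPA-induced Ca2+ mobilization was measured as the 520 nm emission ratio at 340/380 nm excitation. Compounds were dissolved in methanol and diluted in buffer. IC50 came from concentration-response curves, with samples in quadruplicate.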

In assay [4] the target is T2, Lysophosphatidic acid receptor 5 (Homo sapiens, UniProt Q9H1C0). Nature of the assay: Binding affinity to LPA5.
T2 sequence (Q9H1C0 whole entry): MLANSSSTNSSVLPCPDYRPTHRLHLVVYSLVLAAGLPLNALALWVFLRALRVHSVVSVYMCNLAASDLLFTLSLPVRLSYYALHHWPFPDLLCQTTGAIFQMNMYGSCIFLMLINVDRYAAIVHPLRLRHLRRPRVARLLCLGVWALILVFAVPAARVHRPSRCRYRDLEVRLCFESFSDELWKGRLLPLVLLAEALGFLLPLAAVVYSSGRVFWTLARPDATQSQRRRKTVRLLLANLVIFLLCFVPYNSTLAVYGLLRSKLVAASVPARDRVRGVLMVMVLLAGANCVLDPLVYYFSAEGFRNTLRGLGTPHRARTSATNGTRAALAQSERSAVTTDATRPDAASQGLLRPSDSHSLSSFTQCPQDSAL
Assay [5] deals with T3, Lysophosphatidic acid receptor 3 (Homo sapiens, UniProt Q9UBY5).
T3 sequence (Q9UBY5 whole entry): T1 sequence (whole entry)
Nature of the assay: Binding affinity to LPA3.

Assay [6] addresses T2, Lysophosphatidic acid receptor 5. The assay is described as follows: Antagonist activity at LPA5 receptor expressed in rat RH7777 cells assessed as inhibition of LPA-induced intracellular calcium response. In kind it is functional, cell-based. In outline:
as §2

For assay [7], the target named is T3, Lysophosphatidic acid receptor 3. Described as §1. In kind it is functional, cell-based. In outline:
as §2

The target in assay [8] is T4, Lysophosphatidic acid receptor 1 (Homo sapiens, UniProt Q92633). The assay is described as follows: Antagonist activity at LPA1 receptor expressed in rat RH7777 cells assessed as inhibition of LPA-induced intracellular calcium response. It counts as functional, cell-based. Summed up:
as §2

Assay [9] concerns the target T4, Lysophosphatidic acid receptor 1. The assay is described as follows: Binding affinity to LPA1.

T4 sequence (Q92633 whole entry): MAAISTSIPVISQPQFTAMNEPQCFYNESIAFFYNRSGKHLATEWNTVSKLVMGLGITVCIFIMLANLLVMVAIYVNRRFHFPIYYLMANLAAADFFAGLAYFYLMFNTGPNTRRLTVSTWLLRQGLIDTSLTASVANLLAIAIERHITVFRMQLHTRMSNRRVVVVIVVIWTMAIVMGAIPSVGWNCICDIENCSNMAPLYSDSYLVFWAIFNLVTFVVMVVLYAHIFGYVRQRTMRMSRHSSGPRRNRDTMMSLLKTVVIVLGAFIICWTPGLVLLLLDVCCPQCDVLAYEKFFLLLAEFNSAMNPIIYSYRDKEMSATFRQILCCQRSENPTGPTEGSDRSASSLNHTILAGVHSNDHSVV

Consider `O=C(O)CN1C(=O)c2ccc(C(=O)c3cccc([N+](=O)[O-])c3)cc2C1=O`, for which the result in [1] was Active. Take `O=C(O)c1ccccc1N1C(=O)c2ccc(Oc3ccc([N+](=O)[O-])cc3)cc2C1=O`: the inhibition in assay [2] worked out at 38%. In the case of `O=C(O)CN1C(=O)c2ccc(Oc3cccc([N+](=O)[O-])c3)cc2C1=O`, the Imax in [3] was found to be 50%. As for `O=C(O)CCCN1C(=O)c2ccc(C(=O)c3cccc([N+](=O)[O-])c3)cc2C1=O`, in assay [2], the inhibition worked out at 10%.

For `CC(=O)COc1ccc(NC(=O)CN2C(=O)c3ccc([N+](=O)[O-])cc3C2=O)cc1`, in [1], the result was Active. `CC(=O)c1ccc(NC(=O)c2cccc(N3C(=O)c4ccc([N+](=O)[O-])cc4C3=O)c2)cc1`: the inhibition in [2] was found to be 18%. As for `O=C(O)COc1ccc(N2C(=O)c3ccc(Oc4cccc([N+](=O)[O-])c4)cc3C2=O)cc1`, the outcome in assay [1] was Active.

On to `Cc1c(C(=O)O)cccc1N1C(=O)c2ccc(Oc3cccc([N+](=O)[O-])c3)cc2C1=O`, for which the inhibition in assay [2] is 42%.

Take `O=C(O)CCCN1C(=O)c2ccc(Oc3cccc([N+](=O)[O-])c3)cc2C1=O`: the inhibition in assay [2] turned out to be 18%. As for `O=C1c2ccc(Oc3cccc([N+](=O)[O-])c3)cc2C(=O)N1Cc1cccnc1`, the inhibition in [2] came out at 38%. Turning to `O=C(O)c1ccc2c(c1)C(=O)N(c1cccc(Oc3ccc([N+](=O)[O-])cc3)c1)C2=O`, the inhibition in [2] came out at 82%. Also, the Ki in assay [4] came out at 0.292 µM; in assay [5], 0.23 µM; in assay [9] it was 0.048 µM. The IC50 in assay [6] was determined as 0.463 µM; in assay [7], 0.752 µM; in [8] it was 0.094 µM. `Cc1ccc(Oc2ccc3c(c2)C(=O)N(CC(=O)O)C3=O)cc1`: the inhibition constant (Ki) in [5] turned out to be 1.08 µM; in [9] it was 0.311 µM. Moreover, the figures for the IC50 in assay [7] and in assay [8] were 2.99 µM and 0.609 µM, respectively. `O=C(O)c1cc(C(=O)O)cc(N2C(=O)c3ccc(Oc4cccc([N+](=O)[O-])c4)cc3C2=O)c1`: in assay [2], the inhibition was found to be 43%.

One may read the inhibition as the percentage by which the read-out fell short of the control. Usually Ki stands for a dissociation constant, usually derived from enzyme kinetics or from competition with a known ligand. Low readings indicate higher affinity, high ones lower affinity. One may read the IC50 as the point on the concentration scale where inhibition reaches its midpoint.

The values above are taken from ChEMBL document CHEMBL1152645, “Structure-based drug design identifies novel LPA3 antagonists” (Bioorg Med Chem, 2009).
